Measured values published in ChEMBL document CHEMBL4689842, “EUbOPEN Chemogenomics Library wave 1” (2021).
“And” between values parts separate entries of the source, which are not always exact repeats. Equal values may be shown once.

Test system: U2OS
Experiment: Multiplex assay against U2OS
Format: toxicity, cell-based
Conditions: human
Procedure, shortened: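 Live cells carried four stains from seeding: Hoechst33342, BioTracker Green Microtubule Cytoskeleton Dye, MitoTracker Red and Annexin V Alexa Fluor 680. They were imaged on a CQ1 microscope at 37°C and 5% CO2 after compound addition. Using CellPathfinder machine-learning gating, cells were split into Hoechst high-intensity objects or normal cells, normal cells into healthy, pyknosed or fragmented nuclei, and pyknosed cells into mitotic or apoptotic; tubulin, mitochondrial-mass and membrane-permeability phenotypes are per cents of healthy-nucleus cells.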

[1] = 12 h, 1 µM, compound concentration 1 uM, replicate 1
[2] = 12 h, 1 µM, compound concentration 1 uM, replicate 2
[3] = 12 h, 10 µM, compound concentration 10 uM, replicate 1
[4] = 12 h, 10 µM, compound concentration 10 uM, replicate 2
[5] = 24 h, 1 µM, compound concentration 1 uM, replicate 1
[6] = 24 h, 1 µM, compound concentration 1 uM, replicate 2
[7] = 24 h, 10 µM, compound concentration 10 uM, replicate 1
[8] = 24 h, 10 µM, compound concentration 10 uM, replicate 2
[9] = 48 h, 1 µM, compound concentration 1 uM, replicate 1
[10] = 48 h, 1 µM, compound concentration 1 uM, replicate 2
[11] = 48 h, 10 µM, compound concentration 10 uM, replicate 1
[12] = 48 h, 10 µM, compound concentration 10 uM, replicate 2

`COc1ncc(-c2ccc3nccc(-c4ccnnc4)c3c2)cc1NS(=O)(=O)c1ccc(F)cc1F` [OMIPALISIB] was tested, and the “Population Apoptotic (%)” value [1] was 65%, the “Population Fragmented Nuclei (%)” value [1] was 13% and the “Population Healthy Nuclei (%)” value [1] was 67%. The “Population Hoechst High Intensity Objects (%)” value [1] was 4%, the “Population Membrane Permeable-Phenotype (%)” value [1] was 6% and the “Population Mitochondria Different-Phenotype (%)” value [1] was 3%. For the same compound, the “Population Mitotic Cells (%)” value [1] was 34%, the “Population Normal (%)” value [1] was 95% and the “Population Pyknosed Nuclei (%)” value [1] was 18%. For the same compound, the “Population Tubulin-Different-Phenotype (%)” value [1] was 9%, the “Total Cell Count” value [1] was 135 and the “Population Apoptotic (%)” value [2] was 50%. For the same compound, the “Population Fragmented Nuclei (%)” value [2] was 46%, the “Population Healthy Nuclei (%)” value [2] was 42% and the “Population Hoechst High Intensity Objects (%)” value [2] was 7%. For the same compound, the “Population Membrane Permeable-Phenotype (%)” value [2] was 16%, the “Population Mitochondria Different-Phenotype (%)” value [2] was 16% and the “Population Mitotic Cells (%)” value [2] was 50%. For the same compound, the “Population Normal (%)” value [2] was 92%, the “Population Pyknosed Nuclei (%)” value [2] was 11% and the “Population Tubulin-Different-Phenotype (%)” value [2] was 23%. The “Total Cell Count” value [2] was 51, the “Population Apoptotic (%)” value [3] was 58% and the “Population Fragmented Nuclei (%)” value [3] was 28%. The “Population Healthy Nuclei (%)” value [3] was 37%, the “Population Hoechst High Intensity Objects (%)” value [3] was 6% and the “Population Membrane Permeable-Phenotype (%)” value [3] was 14%. For the same compound, the “Population Mitochondria Different-Phenotype (%)” value [3] was 15%, the “Population Mitotic Cells (%)” value [3] was 41% and the “Population Normal (%)” value [3] was 93%. The “Population Pyknosed Nuclei (%)” value [3] was 33%, the “Population Tubulin-Different-Phenotype (%)” value [3] was 15% and the “Total Cell Count” value [3] was 150. The “Population Apoptotic (%)” value [4] was 65%, the “Population Fragmented Nuclei (%)” value [4] was 33% and the “Population Healthy Nuclei (%)” value [4] was 27%. For the same compound, the “Population Hoechst High Intensity Objects (%)” value [4] was 7%, the “Population Membrane Permeable-Phenotype (%)” value [4] was 11% and the “Population Mitochondria Different-Phenotype (%)” value [4] was 16%. The “Population Mitotic Cells (%)” value [4] was 34%, the “Population Normal (%)” value [4] was 92% and the “Population Pyknosed Nuclei (%)” value [4] was 39%. The “Population Tubulin-Different-Phenotype (%)” value [4] was 22%, the “Total Cell Count” value [4] was 77 and the “Population Apoptotic (%)” value [5] was 62%. The “Population Fragmented Nuclei (%)” value [5] was 19%, the “Population Healthy Nuclei (%)” value [5] was 61% and the “Population Hoechst High Intensity Objects (%)” value [5] was 9%. For the same compound, the “Population Membrane Permeable-Phenotype (%)” value [5] was 5%, the “Population Mitochondria Different-Phenotype (%)” value [5] was 4% and the “Population Mitotic Cells (%)” value [5] was 37%. For the same compound, the “Population Normal (%)” value [5] was 90%, the “Population Pyknosed Nuclei (%)” value [5] was 18% and the “Population Tubulin-Different-Phenotype (%)” value [5] was 14%. The “Total Cell Count” value [5] was 135, the “Population Apoptotic (%)” value [6] was 33% and the “Population Fragmented Nuclei (%)” value [6] was 43%. For the same compound, the “Population Healthy Nuclei (%)” value [6] was 40%, the “Population Hoechst High Intensity Objects (%)” value [6] was 11% and the “Population Membrane Permeable-Phenotype (%)” value [6] was 24%. The “Population Mitochondria Different-Phenotype (%)” value [6] was 17%, the “Population Mitotic Cells (%)” value [6] was 66% and the “Population Normal (%)” value [6] was 88%. The “Population Pyknosed Nuclei (%)” value [6] was 16%, the “Population Tubulin-Different-Phenotype (%)” value [6] was 37% and the “Total Cell Count” value [6] was 50. For the same compound, the “Population Apoptotic (%)” value [7] was 70%, the “Population Fragmented Nuclei (%)” value [7] was 36% and the “Population Healthy Nuclei (%)” value [7] was 25%. For the same compound, the “Population Membrane Permeable-Phenotype (%)” value [7] was 17%, the “Population Mitochondria Different-Phenotype (%)” value [7] was 25% and the “Population Mitotic Cells (%)” value [7] was 29%. The “Population Pyknosed Nuclei (%)” value [7] was 38%, the “Population Tubulin-Different-Phenotype (%)” value [7] was 17% and the “Total Cell Count” value [7] was 170. The “Population Apoptotic (%)” value [8] was 80%, the “Population Fragmented Nuclei (%)” value [8] was 27% and the “Population Healthy Nuclei (%)” value [8] was 22%. The “Population Hoechst High Intensity Objects (%)” value [8] was 11%, the “Population Membrane Permeable-Phenotype (%)” value [8] was 35% and the “Population Mitochondria Different-Phenotype (%)” value [8] was 28%. For the same compound, the “Population Mitotic Cells (%)” value [8] was 20%, the “Population Normal (%)” value [8] was 88% and the “Population Pyknosed Nuclei (%)” value [8] was 49%. The “Population Tubulin-Different-Phenotype (%)” value [8] was 42%, the “Total Cell Count” value [8] was 81 and the “Population Apoptotic (%)” value [9] was 59%. For the same compound, the “Population Fragmented Nuclei (%)” value [9] was 23%, the “Population Healthy Nuclei (%)” value [9] was 50% and the “Population Hoechst High Intensity Objects (%)” value [9] was 12%. The “Population Membrane Permeable-Phenotype (%)” value [9] was 7%, the “Population Mitochondria Different-Phenotype (%)” value [9] was 6% and the “Population Mitotic Cells (%)” value [9] was 40%. The “Population Normal (%)” value [9] was 87%, the “Population Pyknosed Nuclei (%)” value [9] was 26% and the “Population Tubulin-Different-Phenotype (%)” value [9] was 16%. For the same compound, the “Total Cell Count” value [9] was 142, the “Population Apoptotic (%)” value [10] was 47% and the “Population Fragmented Nuclei (%)” value [10] was 43%. The “Population Healthy Nuclei (%)” value [10] was 32%, the “Population Hoechst High Intensity Objects (%)” value [10] was 15% and the “Population Membrane Permeable-Phenotype (%)” value [10] was 39%. For the same compound, the “Population Mitochondria Different-Phenotype (%)” value [10] was 43%, the “Population Mitotic Cells (%)” value [10] was 52% and the “Population Normal (%)” value [10] was 84%. The “Population Pyknosed Nuclei (%)” value [10] was 23%, the “Population Tubulin-Different-Phenotype (%)” value [10] was 56% and the “Total Cell Count” value [10] was 59. The “Population Apoptotic (%)” value [11] was 83%, the “Population Fragmented Nuclei (%)” value [11] was 37% and the “Population Healthy Nuclei (%)” value [11] was 9%. For the same compound, the “Population Hoechst High Intensity Objects (%)” value [11] was 15%, the “Population Membrane Permeable-Phenotype (%)” value [11] was 46% and the “Population Mitochondria Different-Phenotype (%)” value [11] was 46%. The “Population Mitotic Cells (%)” value [11] was 16%, the “Population Normal (%)” value [11] was 84% and the “Population Pyknosed Nuclei (%)” value [11] was 52%. The “Population Tubulin-Different-Phenotype (%)” value [11] was 61%, the “Total Cell Count” value [11] was 181 and the “Population Apoptotic (%)” value [12] was 82%. The “Population Fragmented Nuclei (%)” value [12] was 31%, the “Population Healthy Nuclei (%)” value [12] was 19% and the “Population Hoechst High Intensity Objects (%)” value [12] was 18%. The “Population Membrane Permeable-Phenotype (%)” value [12] was 81%, the “Population Mitochondria Different-Phenotype (%)” value [12] was 72% and the “Population Mitotic Cells (%)” value [12] was 17%. For the same compound, the “Population Normal (%)” value [12] was 81%, the “Population Pyknosed Nuclei (%)” value [12] was 49% and the “Population Tubulin-Different-Phenotype (%)” value [12] was 72%. For the same compound, the “Total Cell Count” value [12] was 84.
`CNCc1ccc(-c2cc(-c3nc(-c4ccc(S(=O)(=O)C(C)C)cc4)cnc3N)on2)cc1` [BERZOSERTIB] was tested, and the “Population Apoptotic (%)” value [1] was 16% and 46%, the “Population Healthy Nuclei (%)” value [1] was 6% and 0% and the “Population Hoechst High Intensity Objects (%)” value [1] was 31% and 81%. The “Population Membrane Permeable-Phenotype (%)” value [1] was 46% and 20%, the “Population Mitochondria Different-Phenotype (%)” value [1] was 40% and 20% and the “Population Mitotic Cells (%)” value [1] was 83% and 53%. For the same compound, the “Population Tubulin-Different-Phenotype (%)” value [1] was 40% and 80%, the “Total Cell Count” value [1] was 185 and 523 and the “Population Apoptotic (%)” value [2] was 10%. For the same compound, the “Population Fragmented Nuclei (%)” value [2] was 41% and 95%, the “Population Healthy Nuclei (%)” value [2] was 10% and 1% and the “Population Hoechst High Intensity Objects (%)” value [2] was 52% and 83%. The “Population Membrane Permeable-Phenotype (%)” value [2] was 42% and 55%, the “Population Mitotic Cells (%)” value [2] was 89% and the “Population Normal (%)” value [2] was 47% and 16%. The “Population Pyknosed Nuclei (%)” value [2] was 48%, the “Population Apoptotic (%)” value [3] was 17% and 38% and the “Population Healthy Nuclei (%)” value [3] was 4% and 0%. For the same compound, the “Population Hoechst High Intensity Objects (%)” value [3] was 49% and 82%, the “Population Membrane Permeable-Phenotype (%)” value [3] was 58% and 75% and the “Population Mitochondria Different-Phenotype (%)” value [3] was 25% and 0%. The “Population Mitotic Cells (%)” value [3] was 82% and 61%, the “Population Normal (%)” value [3] was 50% and 17% and the “Population Tubulin-Different-Phenotype (%)” value [3] was 41% and 50%. The “Population Apoptotic (%)” value [4] was 11%, the “Population Fragmented Nuclei (%)” value [4] was 39% and 97% and the “Population Healthy Nuclei (%)” value [4] was 9% and 1%. For the same compound, the “Population Hoechst High Intensity Objects (%)” value [4] was 45%, the “Population Membrane Permeable-Phenotype (%)” value [4] was 31% and 62% and the “Population Mitochondria Different-Phenotype (%)” value [4] was 5% and 12%. The “Population Mitotic Cells (%)” value [4] was 88%, the “Population Normal (%)” value [4] was 54% and the “Population Apoptotic (%)” value [5] was 50%. For the same compound, the “Population Healthy Nuclei (%)” value [5] was 0% and 11%, the “Population Hoechst High Intensity Objects (%)” value [5] was 81% and 50% and the “Population Membrane Permeable-Phenotype (%)” value [5] was 50% and 61%. The “Population Mitotic Cells (%)” value [5] was 50%, the “Population Normal (%)” value [5] was 18% and 49% and the “Population Tubulin-Different-Phenotype (%)” value [5] was 50% and 61%. For the same compound, the “Total Cell Count” value [5] was 432 and 192, the “Population Apoptotic (%)” value [6] was 28% and the “Population Fragmented Nuclei (%)” value [6] was 37% and 97%. The “Population Hoechst High Intensity Objects (%)” value [6] was 56% and 82%, the “Population Membrane Permeable-Phenotype (%)” value [6] was 38% and 44% and the “Population Mitochondria Different-Phenotype (%)” value [6] was 33% and 11%. The “Population Mitotic Cells (%)” value [6] was 71%, the “Population Normal (%)” value [6] was 43% and 17% and the “Population Pyknosed Nuclei (%)” value [6] was 41%. For the same compound, the “Population Tubulin-Different-Phenotype (%)” value [6] was 47% and 55%, the “Total Cell Count” value [6] was 92 and 244 and the “Population Apoptotic (%)” value [7] was 33% and 22%. The “Population Fragmented Nuclei (%)” value [7] was 19%, the “Population Healthy Nuclei (%)” value [7] was 10% and the “Population Hoechst High Intensity Objects (%)” value [7] was 59%. For the same compound, the “Population Membrane Permeable-Phenotype (%)” value [7] was 61%, the “Population Mitotic Cells (%)” value [7] was 66% and 77% and the “Population Normal (%)” value [7] was 40%. The “Population Pyknosed Nuclei (%)” value [7] was 70%, the “Population Tubulin-Different-Phenotype (%)” value [7] was 75% and the “Population Apoptotic (%)” value [8] was 14% and 40%. The “Population Fragmented Nuclei (%)” value [8] was 38% and 98%, the “Population Healthy Nuclei (%)” value [8] was 15% and 0% and the “Population Hoechst High Intensity Objects (%)” value [8] was 51% and 82%. For the same compound, the “Population Mitochondria Different-Phenotype (%)” value [8] was 21% and 16%, the “Population Mitotic Cells (%)” value [8] was 85% and 60% and the “Population Normal (%)” value [8] was 48% and 17%. For the same compound, the “Population Tubulin-Different-Phenotype (%)” value [8] was 36% and 66%.
